# Measurements taken from ChEMBL document CHEMBL1123397, “Antiarrhythmic activity of 17 beta-aminoestratrienes. Comparison of 3-ols and 3-acetates with the corresponding 3-(3-amino-2-hydroxypropyl) ethers” (1986).
# What was measured:
# Rattus norvegicus [1] = assay: Effective dose that antagonized arrhythmias evoked by coronary artery ligation in the rat was measured at 5 mg/kg dose; type: functional
# Rattus norvegicus [2] = assay: Effect on heart rate after isoprenaline induced tachycardia in the anesthetized rat at 5 mg/kg dose; type: functional
# How it was run: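 Same ligation protocol in anaesthetised male Wistar rats. Heart rate was taken from the lead II ECG at three points: just before i.v. drug or vehicle, 14 min after it (just before isoprenaline 10 μg/kg), and 1 min after isoprenaline. Pre vs post rates and isoprenaline responses vs controls were compared by Student's t test. Mean ± SEM of 7-12 observations.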
# Rattus norvegicus [3] = assay: Effect on heart rate before isoprenaline induced tachycardia in the anesthetized rat at 5 mg/kg dose; type: functional
# How it was run: (§1)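 Test drug or vehicle was given i.v., and isoprenaline (10 µg/kg) 14 min later. Heart rate was read from the lead II ECG just before drug, at 14 min (pre-isoprenaline) and 1 min after isoprenaline. Compared by Student's t test; 7–12 animals per group; mean ± SEM.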
# Rattus norvegicus [4] = assay: Effect on heart rate on 1 min post isoprenaline induced tachycardia in the anesthetized rat at 5.0 mg/kg dose.; type: functional; how it was run: as §1
# Rattus norvegicus [5] = assay: Compound was tested for antagonism of Ventricular Fibrilloflutter (VF) evoked by coronary artery ligation in the rat measured at 10 mg/kg dose; type: functional, Heart
# How it was run: (§2)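 Male Wistar rats, anaesthetised and artificially ventilated, with left thoracotomy; silk suture under main left coronary artery. After stabilization, test drug or vehicle i.v.; 14 min later isoprenaline 10 μg/kg; 1 min after that the ligature was tightened and VF incidence recorded over 30 min. Carotid pressure and lead II ECG monitored continuously. 7-12 animals per group.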
# Rattus norvegicus [6] = assay: Antagonism of Ventricular Fibrilloflutter (VF) evoked by coronary artery ligation in the rat measured at 2 mg/kg dose; type: functional, Heart; how it was run: as §2
# Rattus norvegicus [7] = assay: Compound was tested for antagonism of Ventricular Fibrilloflutter (VF) evoked by coronary artery ligation in the rat measured at 5 mg/kg dose; type: functional, Heart; how it was run: as §2
# Rattus norvegicus [8] = assay: Mean change in heart rate recorded 14 min after the administration of compound.; type: functional; how it was run: as §1
# Rattus norvegicus [9] = species on record: Rattus norvegicus; assay: Maximum increase in heart rate evoked by isoprenaline.; type: functional; how it was run: as §1
# Cavia porcellus [10] = species on record: Cavia porcellus; assay: Compound was tested for antiarrhythmic activity expressed as action potential height (AP) in guinea pig atria at 1(ug/mL) concentration; type: functional, Heart
# How it was run: (§3)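 Guinea pig left atria pinned in a recording chamber, superfused with carbogen-gassed Krebs solution at 35 ± 0.5 °C and electrically stimulated. Transmembrane action potentials were recorded with conventional microelectrodes, giving RMP, AP height, APD50, APD90 and maximum rate of depolarization. Values are mean ± SEM from n cells across five preparations.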
# Cavia porcellus [11] = species on record: Cavia porcellus; assay: Compound was tested for antiarrhythmic activity expressed as action potential height (AP) in guinea pig atria at 2(ug/mL) concentration; type: functional, Heart; how it was run: as §3
# Cavia porcellus [12] = species on record: Cavia porcellus; assay: Compound was tested for antiarrhythmic activity (time taken to reach 50% repolarization) in guinea pig atria at 1(ug/mL) concentration; type: functional, Heart; how it was run: as §3
# Cavia porcellus [13] = species on record: Cavia porcellus; assay: Compound was tested for antiarrhythmic activity (time taken to reach 50% repolarization) in guinea pig atria at 2(ug/mL) concentration; type: functional, Heart; how it was run: as §3
# Cavia porcellus [14] = species on record: Cavia porcellus; assay: Compound was tested for antiarrhythmic activity (time taken to reach 50% repolarization) in guinea pig atria at 4(ug/mL) concentration; type: functional, Heart; how it was run: as §3
# Cavia porcellus [15] = species on record: Cavia porcellus; assay: Compound was tested for antiarrhythmic activity (time taken to reach 90% repolarization) in guinea pig atria at 1(ug/mL) concentration; type: functional, Heart; how it was run: as §3
# Cavia porcellus [16] = species on record: Cavia porcellus; assay: Compound was tested for antiarrhythmic activity (time taken to reach 90% repolarization) in guinea pig atria at 2(ug/mL) concentration; type: functional, Heart; how it was run: as §3
# Cavia porcellus [17] = species on record: Cavia porcellus; assay: Compound was tested for antiarrhythmic activity (time taken to reach 90% repolarization) in guinea pig atria at 4(ug/mL) concentration; type: functional, Heart; how it was run: as §3
# Cavia porcellus [18] = species on record: Cavia porcellus; assay: Compound was tested for antiarrhythmic activity expressed as action potential height (AP) in guinea pig atria at 4(ug/mL) concentration; type: functional, Heart; how it was run: as §3
# Cavia porcellus [19] = species on record: Cavia porcellus; assay: Compound was tested for antiarrhythmic activity (maximum rate of phase 0 depolarization- MRD) in guinea pig atria at 1(ug/mL) concentration; type: functional, Heart; how it was run: as §3
# Cavia porcellus [20] = species on record: Cavia porcellus; assay: Compound was tested for antiarrhythmic activity (maximum rate of phase 0 depolarization- MRD) in guinea pig atria at 2(ug/mL) concentration; type: functional, Heart; how it was run: as §3
# Cavia porcellus [21] = species on record: Cavia porcellus; assay: Compound was tested for antiarrhythmic activity (maximum rate of phase 0 depolarization- MRD) in guinea pig atria at 4(ug/mL) concentration; type: functional, Heart; how it was run: as §3
# Cavia porcellus [22] = species on record: Cavia porcellus; assay: Compound was tested for antiarrhythmic activity expressed as resting membrane potential (RMP) in guinea pig atria at 1(ug/mL) concentration; type: functional; details: Heart; how it was run: as §3
# Cavia porcellus [23] = species on record: Cavia porcellus; assay: Compound was tested for antiarrhythmic activity expressed as resting membrane potential (RMP) in guinea pig atria at 2(ug/mL) concentration; type: functional; details: Heart; how it was run: as §3
# Cavia porcellus [24] = species on record: Cavia porcellus; assay: Compound was tested for antiarrhythmic activity expressed as resting membrane potential (RMP) in guinea pig atria at 4(ug/mL) concentration; type: functional; details: Heart; how it was run: as §3
# Cavia porcellus [25] = species on record: Cavia porcellus; assay: Concentration required to reduce maximum following frequencu (MFF) of isolated guinea pig atria by 25%; type: functional
# How it was run: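 Guinea pig left atria in an organ bath of Krebs solution at 35 °C, gassed with carbogen, electrically driven, isometric contractions recorded. Drugs added cumulatively; maximum following frequency determined 6 min after each concentration. Concentration reducing MFF by 25% (EC25) calculated from six preparations.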
# Mus musculus = species on record: Mus musculus; assay: ED 50 value against aconitine-induced arrhythmias in mice; type: functional
# How it was run: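 Anaesthetised mice were given test compound intraperitoneally, then aconitine intravenously to induce arrhythmia. At least three doses were tested in separate groups (n = 6-10). ED50 is the dose raising the arrhythmogenic aconitine dose 50% above the control requirement.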
# Rattus norvegicus [26] = assay: Effect dose of compound that antagonized arrhythmias evoked by coronary artery ligation in the rat was measured at 0.05 mg/kg dose; type: functional; how it was run: as §2
# Rattus norvegicus [27] = assay: Compound was tested for antagonism of Ventricular Fibrilloflutter (VF) evoked by coronary artery ligation in the rat measured at 0.05 mg/kg dose; type: functional, Heart; how it was run: as §2
# Rattus norvegicus [28] = assay: Compound was tested for antagonism of Ventricular Fibrilloflutter (VF) evoked by coronary artery ligation in the rat measured at 0.1 mg/kg dose; type: functional, Heart; how it was run: as §2
# Rattus norvegicus [29] = assay: Compound was tested for antagonism of Ventricular Fibrilloflutter (VF) evoked by coronary artery ligation in the rat measured at 0.02 mg/kg dose; type: functional, Heart; how it was run: as §2
smiles,measurement,setting,value
CC(=O)Nc1ccc(OCC(O)CNC(C)C)cc1 (stereo not given) [PRACTOLOL],ED50,Rattus norvegicus [1],5.6 mg/kg
same,Heart rate,Rattus norvegicus [2],351 beats min-1
same,Heart rate,Rattus norvegicus [3],459 beats min-1
same,Heart rate,Rattus norvegicus [4],377 beats min-1
same,VF,Rattus norvegicus [5],29%
same,VF,Rattus norvegicus [6],80%
same,VF,Rattus norvegicus [7],43%
same,Change,Rattus norvegicus [8],-23.5%
same,Increase,Rattus norvegicus [9],7.4%
CNC1[C@H](O)C[C@H]2[C@@H]3CCc4cc(O)ccc4[C@H]3CC[C@]12C (stereo not given in full),AP,Cavia porcellus [10],85.8 mV
same,AP,Cavia porcellus [11],86.3 mV
same,APD50,Cavia porcellus [12],49.2 ms
same,APD50,Cavia porcellus [13],45.5 ms
same,APD50,Cavia porcellus [14],44.5 ms
same,APD90,Cavia porcellus [15],83.6 ms
same,APD90,Cavia porcellus [16],80.2 ms
same,APD90,Cavia porcellus [17],80.6 ms
same,AP,Cavia porcellus [18],81.5 mV
same,MRD,Cavia porcellus [19],98.4 V s-1
same,MRD,Cavia porcellus [20],86.5 V s-1
same,MRD,Cavia porcellus [21],62.4 V s-1
same,RMP,Cavia porcellus [22],72.8 mV
same,RMP,Cavia porcellus [23],75.8 mV
same,RMP,Cavia porcellus [24],72.1 mV
same,EC25,Cavia porcellus [25],1.67 µg/mL
same,ED50,Mus musculus,5.9 mg/kg
same,ED50,Rattus norvegicus [26],0.04 mg/kg
same,VF,Rattus norvegicus [27],33%
same,VF,Rattus norvegicus [28],17%
same,VF,Rattus norvegicus [29],83%
